Source: ChEMBL document CHEMBL1134321, “Structure-based generation of a new class of potent Cdk4 inhibitors: new de novo design strategy and library design” (J Med Chem, 2001)

Assay: Inhibitory activity against CDK4 using recombinant human cyclin D2-CDK4 complex expressed in sf9 cells
In short: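 Recombinant human cyclin D2–Cdk4, baculovirus-expressed in Sf9 cells and HPLC-purified; incubated with 50 µM ATP plus 0.5-1.5 µCi [33P]-ATP, 100 µM or 400 µM G1 peptide, in 20 mM Tris-HCl pH 7.4, 10 mM MgCl2, 4.5 mM 2-mercaptoethanol, 1 mM EGTA, 30 °C, 45 min.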

## CN(C)c1cc(NC(=O)Nc2ccccc2)c2ccccc2n1
  IC50: 90 µM

## O=C(Nc1ccccn1)Nc1cccc2c1[C@H]1CCCN1C2=O
  IC50: 0.042 µM

## COc1nc(N)c(C#N)c(-c2ccc3c(c2)OCO3)c1C#N
  IC50: 36 µM

## Cc1ccc(Cl)cc1NC(=O)Nc1cccc2ccc(O)cc12
  IC50: 44 µM

## O=C(Nc1ccccc1)Nc1ccccn1
  IC50: 100 µM

## O=C(Nc1ccccn1)NC1CCCCC1
  IC50: > 100 µM

## O=C(NCc1ccccc1)Nc1ccccn1
  IC50: > 100 µM

## O=C(Nc1ccccn1)Nc1cccc2ncccc12
  IC50: 2.4 µM

## O=C(Nc1ccccn1)Nc1cccc2c1-c1cccn1C2=O
  IC50: 0.034 µM

## Nc1nc(N)nc(C2=Cc3cc(Cl)ccc3OC2)n1
  IC50: 450 µM

## O=C(Nc1nccs1)Nc1cccc2ccc(O)cc12
  IC50: 23 µM

## O=C(Nc1ccccn1)Nc1cccc2c1[C@@H]1CCCN1C2=O
  IC50: 0.19 µM

## O=C(Nc1cccc2ccc(O)cc12)NC1CCCC1
  IC50: 150 µM

## O=C1NC(=S)NC(=O)C1=Cc1c(O)ccc2ccccc12
  IC50: 100 µM

## O=C(Nc1cc(-c2cccs2)ccn1)Nc1cccc2c1C1CCCN1C2=O (stereo not drawn)
  IC50: 0.011 µM

## O=C(Cc1ccccc1)Nc1cccc2ccc(O)cc12
  IC50: > 1000 µM

## C=C(O)c1ccc2n1C(=O)c1cccc(NC(=O)Nc3ccccn3)c1-2
  IC50: 0.017 µM

## O=C(Nc1ccccc1)Nc1cccc2ccc(O)cc12
  IC50: 120 µM

## O=C(Nc1ccc2c[nH]nc2c1)Nc1ccccn1
  IC50: 0.67 µM

## CC(C)NC(=O)Nc1cccc2ccc(O)cc12
  IC50: 220 µM

## O=C(NCc1ccccc1)Nc1cccc2ccc(O)cc12
  IC50: 410 µM

## Nc1nc(N)c2nc(-c3ccccc3)c(N)nc2n1 [TRIAMTERENE]
  IC50: 210 µM

## O=C(Nc1ccncc1)Nc1cccc2ccc(O)cc12
  IC50: 110 µM

## O=C(Nc1ccc2ncccc2c1)Nc1ccc2ncccc2c1
  IC50: 77 µM

## Nc1nc(O)c2nc(CNc3ccc(C(=O)O)cc3)cnc2n1 [PTEROIC ACID]
  IC50: 16 µM

## O=C(Nc1ccccn1)Nc1cccc2c1-c1ccccc1C2=O
  IC50: 0.1 µM

## O=C1NC(=O)C(=Cc2ccc3c(c2)OCO3)C(=O)N1
  IC50: 350 µM

## O=C(Nc1cccnc1)Nc1cccc2ccc(O)cc12
  IC50: 340 µM

## O=C(Nc1ccccn1)Nc1cccc2ccc(O)cc12
  IC50: 7.6 µM

## Cc1[nH]c2ccccc2c1/C=C1/NC(=S)NC1=O
  IC50: 14 µM

## CSc1ccc(NC(=O)Nc2cccc3c(O)cccc23)cc1
  IC50: 40 µM

## CN(C)c1cc(NC(=O)Nc2cccc(Cl)c2)c2ccccc2n1
  IC50: 36 µM

## O=C(Nc1ccccn1)Nc1cccc2c1C(=O)NC2=O
  IC50: 3.6 µM
